# High-throughput results as filed in PubChem.
# CHRM5 agonist: human M5 muscarinic receptor agonists, primary screen, CHO-K1 cells, Fluo-8 calcium fluorescence; Muscarinic acetylcholine receptor M5 (Homo sapiens), P08912; CHO-K1 hM5 cells; 0% DMSO wells, 100% maximal acetylcholine response; activation, % at 3 µM; actives 0.19% (n = 360,000);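 active means activation above the run's mean over test compounds plus 3 SD, cut at about 23% in these data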;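 further: signal is peak over basal fluorescence ratio across the kinetic read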
# CHRM5 PAM: human M5 muscarinic receptor positive allosteric modulators, primary screen, CHO-K1 cells, Fluo-8 calcium fluorescence; Muscarinic acetylcholine receptor M5 (Homo sapiens), P08912; CHO-K1 hM5, ACh EC20 PAM; 0% = ACh EC20, 100% = ACh EC100; activation, % at 3 µM; actives 0.3% (n = 360,000);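 active means activation above the run cutoff, the mean activation of all test compounds plus 3 SD, cut at about 18% in these data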
#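 Replicates: One well per compound, no replicates | System: Human M5 receptor in CHO-K1 cells | Benchmarks: Low control EC20 acetylcholine (0%), high control EC100 acetylcholine (100%) | Probe or stimulus: Acetylcholine, EC20 level | Times: Fluo-8 loading 80 min at 37 °C plus 30 min room temperature | Signal: Intracellular calcium via Fluo-8 fluorescence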
# M1 antag: human M1 muscarinic receptor antagonists, primary screen, CHO-K1 cells, Fluo-8 calcium fluorescence, 1536-well; inhibition, % at 3 µM; CHO-K1 hM1, ACh EC80 antagonist; actives 1.3% (n = 360,000); Muscarinic acetylcholine receptor M1 (Homo sapiens), P11229;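 active means percent inhibition above its own plate's cutoff, namely the mean of that plate's compound wells plus 3 SD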;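 further: peak over basal fluorescence ratio during 140 s after agonist addition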
# Target sequence (P11229 whole entry, looked up): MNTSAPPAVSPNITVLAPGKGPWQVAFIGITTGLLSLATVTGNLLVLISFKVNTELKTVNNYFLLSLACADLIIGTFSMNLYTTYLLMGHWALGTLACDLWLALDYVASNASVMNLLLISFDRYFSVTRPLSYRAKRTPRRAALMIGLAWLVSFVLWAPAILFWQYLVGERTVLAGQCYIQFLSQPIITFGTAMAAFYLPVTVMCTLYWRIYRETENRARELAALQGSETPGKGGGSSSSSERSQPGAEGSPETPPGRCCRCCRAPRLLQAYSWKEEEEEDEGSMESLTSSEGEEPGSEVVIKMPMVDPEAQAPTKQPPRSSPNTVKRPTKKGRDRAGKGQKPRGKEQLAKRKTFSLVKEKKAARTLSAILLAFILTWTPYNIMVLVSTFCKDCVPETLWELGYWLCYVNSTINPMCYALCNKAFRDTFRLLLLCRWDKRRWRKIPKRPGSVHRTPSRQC
# M1 PAM: human M1 muscarinic receptor positive allosteric modulators, primary screen, CHO-K1 cells, Fluo-8 calcium fluorescence, 1536-well; Muscarinic acetylcholine receptor M1 (Homo sapiens), P11229; CHO-K1 hM1, ACh EC20; 0% = ACh EC20, 100% = maximal ACh; activation, % at 3 µM; actives 0.088% (n = 360,000); in the data active means activation above about 19%, passing the limit was not always enough
# M1 ag: human M1 muscarinic receptor agonists, primary screen, Fluo-8 calcium fluorescence, CHO-K1 cells, HTS; Muscarinic acetylcholine receptor M1 (Homo sapiens), P11229; CHO-K1 hM1, agonist mode; 0% DMSO, 100% acetylcholine EC100; activation, % at 3 µM; actives 0.33% (n = 360,000);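 active means activation above the run's mean compound activation plus 3 SD, cut at about 16% in these data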;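 further: peak over basal fluorescence ratio within a 140 s kinetic read after compound addition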
# CHRM5 antagonist: human M5 muscarinic receptor antagonists, primary screen, CHO cells, Fluo-8 calcium fluorescence; actives 0.59% (n = 360,000); inhibition, % at 3 µM; AID 624040, 2012; CHO-hM5 cells, ACh EC80; Muscarinic acetylcholine receptor M5 (Homo sapiens), P08912;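 active means inhibition above a per-plate cutoff, the mean of that plate's test compounds plus 3 SD, cut at about 27% in these data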
# Numbers stand for hits; - = inactive; . = no result given. Only some compounds are listed: those with a hit (about 2% of all), similar ones and a draw of the others.
SMILES,CHRM5 agonist,CHRM5 PAM,M1 antag,M1 PAM,M1 ag,CHRM5 antagonist
CCOc1ccc2ncc(S(=O)(=O)c3ccc(C)cc3)c(N3CCC4(CC3)OCCO4)c2c1,-,-,35,-,-,-
CCN1CCN(C(=O)c2ccccc2N(Cc2ccccc2)S(=O)(=O)c2ccc(C)cc2)CC1,-,-,-,-,28,-
CCCCN1C(=O)C(CC(=O)NC2CCCCC2)CC(C(=O)N2CCCCCC2)=C1C (centres undefined),-,-,.,.,.,-
CCCC(=O)OCCNc1cc(Sc2nc3ccccc3[nH]2)c2nonc2c1[N+](=O)[O-],-,-,-,-,-,34.0
Cc1ccnc(SCc2cc(=O)c(OC(=O)c3ccc(Br)o3)co2)n1,-,34,-,-,-,-
COc1cc(/C=C2\SC(=S)N(NC(=O)c3cccnc3)C2=O)ccc1O,-,-,26.9,-,-,-
CC(=O)c1ccc(OCCCC(=O)OCC(=O)N2CCN(S(=O)(=O)c3ccc(C)cc3C)CC2)cc1,-,-,29,-,-,-
Cc1nccn1CC(O)Cn1c2ccccc2c2ccccc21 (centres undefined),-,-,36,-,-,-
c1ccc(-c2cc3nc(NCc4cccs4)nc(NCc4ccc5occc5c4)c3s2)cc1,-,-,-,-,-,-
O=c1c2cn(Cc3ccc(F)cc3)c3ccccc3c-2nn1Cc1ccc(F)cc1,-,-,-,-,-,-
O=C(c1ccc(OC2CCN(Cc3ccccn3)CC2)cc1)N1CCCC(O)C1 (centres undefined),-,23.7,-,-,-,-
CCCCOc1ccc(C(=O)Nc2ccc(N3CCN(C)CC3)cc2)cc1,-,-,-,-,-,-
COC(=O)c1ccc(C23CC4(C2)[C@H](CN(C)[C@@H]4c2ccccc2)C3c2ccc(C(F)(F)F)cc2)cc1 (some centres undefined),-,-,-,-,-,-
OCC1(Cc2ccccc2)CCN(C2CCN(c3ccccc3F)CC2)CC1,-,-,34.5,-,-,-
CCc1nc(SCC(=O)Nc2cc(OC)ccc2OC)c2c(C)c(C)sc2n1,-,-,33,-,-,-
N#Cc1ccc(CN2CCN(C(=O)CNC(=O)Cc3cccc4ccccc34)CC2)cc1,-,-,-,-,23,-
O=C(CCN1CCN(CCO)CC1)Nc1ccc(OCc2ccccc2)cc1,-,-,-,-,-,-
COc1cc(OC)cc(C(=O)Nc2ccccc2C(=O)NCc2cccnc2)c1,-,-,-,-,-,28
O=C(CN1CCN(c2ccccc2O)CC1)Nc1ccccc1C(=O)NCCc1ccccc1,-,-,-,-,-,-
O=C(Cn1c(=O)cnc2ccccc21)Nc1ccccc1N1CCOCC1,-,28,-,-,-,-
CC1(C(=O)NCc2ccc3c(c2)OCO3)CCN1Cc1csc2ccccc12 (centres undefined),-,-,-,-,-,-
O=C1NC(=Nc2ccccc2Cl)S/C1=C\c1cc([N+](=O)[O-])ccc1O,32,-,-,-,-,-
CN(Cc1ccccc1)C(=O)C1(C)CCN1C(=O)Cc1ccc(Cl)cc1Cl (centres undefined),-,-,-,-,-,-
CCCCOc1ccc(S(=O)(=O)N2CCN(c3ccc(N4CCN(CC)CC4)nn3)CC2)cc1,-,-,-,-,-,-
CCN(CC)CC(O)CN1c2ccccc2Sc2ccccc21 (centres undefined),-,-,51,-,-,39
SMILES,CHRM5 agonist,CHRM5 PAM,M1 antag,M1 PAM,M1 ag,CHRM5 antagonist
C=CCNC(=O)c1cnn(-c2ccccc2)c1-c1ccccc1,-,-,-,-,-,-
Cc1ccccc1S(=O)(=O)NC(=O)C1(C)CCN1C(=O)c1ccccc1CCc1ccccc1 (centres undefined),-,-,-,-,-,-
O=C(Cc1coc2cc(O)ccc12)N1CCN(S(=O)(=O)c2ccc(Br)cc2)CC1,-,-,-,-,-,-
COc1ccccc1N1CCN(S(=O)(=O)c2ccc3c(c2)oc(=O)n3C)CC1,-,-,-,-,-,27
CC(C)c1ccc(/C=C/C(=O)NC(=S)Nc2ccc(CN3CCOCC3)cc2)cc1,-,-,48.2,-,-,40.6
CN(Cc1ccccc1)CC(O)CN(C)Cc1ccccc1,-,-,-,-,18,-
